The values below come from ChEMBL document CHEMBL1140003, “Bivalent ligand approach on 4-[2-(3-methoxyphenyl)ethyl]-1-(2-methoxyphenyl)piperazine: synthesis and binding affinities for 5-HT(7) and 5-HT(1A) receptors” (Bioorg Med Chem, 2007).

The target in test [1] is 5-hydroxytryptamine receptor 1A (Homo sapiens) (UniProt P08908). In words: Displacement of [3H]-8-OH-DPAT from human recombinant 5HT1A receptor expressed in HEK293 cells.
Test [2] deals with 5-hydroxytryptamine receptor 7 (Rattus norvegicus, UniProt P32305). In words: Displacement of [3H]LSD from rat recombinant 5HT7 receptor expressed in HEK293 cells. It is filed as cell-based. Put shortly:
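Membranes (30 µg) incubated 60 min at 37 °C with 2.5 nM [3H]LSD and 6–9 test concentrations in 50 mM Tris, 10 mM MgCl2, 0.5 mM EDTA, pH 7.4. Stopped by GF/A filtration (0.5% PEI pre-soak), cold-buffer washes; nonspecific binding defined by 10 µM 5-CT. Ki by nonlinear curve fit and Cheng–Prusoff; mean ± SEM of three experiments in triplicate.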

SMILES strings stand for the structures.

Chain of 5-hydroxytryptamine receptor 1A (Homo sapiens) (P08908 whole entry, looked up): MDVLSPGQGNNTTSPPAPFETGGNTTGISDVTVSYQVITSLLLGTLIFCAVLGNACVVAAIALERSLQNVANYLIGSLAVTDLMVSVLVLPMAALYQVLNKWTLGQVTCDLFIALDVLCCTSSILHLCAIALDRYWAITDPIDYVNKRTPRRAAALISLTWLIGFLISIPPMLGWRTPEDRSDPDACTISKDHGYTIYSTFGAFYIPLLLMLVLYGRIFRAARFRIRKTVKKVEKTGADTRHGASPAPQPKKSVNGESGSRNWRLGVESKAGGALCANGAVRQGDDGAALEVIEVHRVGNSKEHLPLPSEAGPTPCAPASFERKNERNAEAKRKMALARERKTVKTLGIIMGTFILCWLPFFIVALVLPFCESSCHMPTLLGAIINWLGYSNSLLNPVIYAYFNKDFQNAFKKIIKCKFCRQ
Chain of 5-hydroxytryptamine receptor 7 (P32305 whole entry): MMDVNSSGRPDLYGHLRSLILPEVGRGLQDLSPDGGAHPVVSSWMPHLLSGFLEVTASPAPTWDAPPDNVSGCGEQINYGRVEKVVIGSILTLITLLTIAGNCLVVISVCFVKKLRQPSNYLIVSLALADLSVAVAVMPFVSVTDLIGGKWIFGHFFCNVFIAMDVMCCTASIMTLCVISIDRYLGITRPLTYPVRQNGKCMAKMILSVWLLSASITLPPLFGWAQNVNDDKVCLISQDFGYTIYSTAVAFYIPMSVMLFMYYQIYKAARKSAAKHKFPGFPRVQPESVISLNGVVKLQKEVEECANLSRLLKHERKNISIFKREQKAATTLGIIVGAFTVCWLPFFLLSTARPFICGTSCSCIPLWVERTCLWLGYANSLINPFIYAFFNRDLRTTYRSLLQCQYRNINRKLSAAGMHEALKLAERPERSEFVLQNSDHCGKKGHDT

As to `COc1ccccc1N1CCN(CCc2cccc(OCCCCCCCCCCCCOc3cccc(CCN4CCN(c5ccccc5OC)CC4)c3)c2)CC1`, in test [1], the Ki was 253 nM.

For `COc1ccccc1N1CCN(CCc2cccc(OC(=O)COCC(=O)Oc3cccc(CCN4CCN(c5ccccc5OC)CC4)c3)c2)CC1`, the Ki in test [2] turned out to be 43 nM; in test [1], 2.74 nM.

For the compound `COc1ccccc1N1CCN(CCc2cccc(OCCCCOc3cccc(CCN4CCN(c5ccccc5OC)CC4)c3)c2)CC1`, the Ki in test [2] came to 28.5 nM; in test [1], 0.9 nM.

For `COc1ccccc1N1CCN(CCc2cccc(OCCCCCCCCCCOc3cccc(CCN4CCN(c5ccccc5OC)CC4)c3)c2)CC1`, the inhibition constant Ki in test [2] was determined as 258 nM; in test [1], 28.3 nM.

With `COc1ccccc1N1CCN(CCc2cccc(OCCCCCCCCOc3cccc(CCN4CCN(c5ccccc5OC)CC4)c3)c2)CC1`, the Ki in test [2] worked out at 573 nM; in test [1], 4.8 nM.

For `COc1ccccc1N1CCN(CCc2cccc(OCCCOc3cccc(CCN4CCN(c5ccccc5OC)CC4)c3)c2)CC1`, the Ki was 25 nM in test [2] and 5.6 nM in test [1].

In the case of `COc1ccccc1N1CCN(CCc2cccc(OCCOc3cccc(CCN4CCN(c5ccccc5OC)CC4)c3)c2)CC1`, the figures for the Ki in test [2] and in test [1] were 41.1 nM and 2.2 nM, respectively.

`COc1ccccc1N1CCN(CCc2cccc(OCCCCCOc3cccc(CCN4CCN(c5ccccc5OC)CC4)c3)c2)CC1`: the Ki is 120 nM in test [2] and 1.74 nM in test [1].

With `COc1ccccc1N1CCN(CCc2cccc(OCCOCCOc3cccc(CCN4CCN(c5ccccc5OC)CC4)c3)c2)CC1`, the figures for the Ki in test [2] and in test [1] were 37 nM and 0.62 nM, respectively.

For the compound `COc1ccccc1N1CCN(CCc2cccc(OCCCCCCOc3cccc(CCN4CCN(c5ccccc5OC)CC4)c3)c2)CC1`, the Ki in test [2] was 42.6 nM; in test [1], 1.6 nM.
